Laboratory results published in publication PMC5856940 (Saudi Pharmaceutical Journal : SPJ, 2018).

Assays:
HEK293T cells [1] = assay: Cytotoxicity screening of AHAMCs, trypan blue exclusion assay; assay type: cell-based, Human; details: 25 mM, 24 h
How it was run: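 HEK293T cells were grown in DMEM with 10% FBS, 1mM pyruvate and antibiotics/antifungal at 37 °C and 5% CO2. Cells were seeded at 1 × 10^6 per well, grown 24 h, then given fresh medium. Test compound (100 mM DMSO stock, diluted in DMSO then dH2O) was added at 25 mM for 24 h. Cells were trypsinised (0.5%) and live/dead cells counted by trypan blue on a Bürker hemocytometer under bright field.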

HEK293T cells [2] = assay: Dose-dependent response; assay type: cell-based, Human; details: 24 h; for cytotoxicity at higher concentrations: 50 and 100 mM; for IC50: cell death, trypan blue, 6.25-100 mM
How it was run: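 HEK293T cells were seeded at 1 × 10^6 per well and grown 24 h. Medium was replaced with medium holding test compound at 6.25, 12.5, 25, 50 or 100 mM for 24 h. Read-out was trypan blue exclusion, with % cell death = dead/total cells × 100. IC50 was taken from a fitted concentration–effect curve. Three technical and biological repeats were done.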

HEK293T cells [3] = assay: Differentiation of apoptosis and necrosis by PI staining; assay type: cell-based, Human; details: for cell death compared to the other compounds: IC50, 24 and 48 h
How it was run: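 HEK293T cells (1 × 10^6 per well) were grown 24 h, then resuspended in medium with test compound at one fixed concentration for 24 or 48 h. Cells were washed three times in DPBS, trypsinised, washed again, and stained 5 min with 1 mg/mL PI in 2× SSC. Nuclei were imaged by confocal microscopy (ex 535, em 617 nm) and scored as apoptotic or necrotic. About 100 cells were counted per sample, with three technical and biological repeats.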

HEK293T cells [4] = assay: Externalized phosphatidylserine, Annexin-V staining; assay type: cell-based, Human
How it was run: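 HEK293T cells were exposed to test compound for 24 or 48 h, trypsinised, washed three times in DPBS and resuspended in annexin-binding buffer. Alexa Fluor 350 Annexin-V conjugate was added for 15 min at 37 °C, and cells were washed in binding buffer. Imaging was by confocal microscopy (ex 346, em 442 nm). About 100 cells were analysed per sample, with three technical and biological repeats.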

1321N1 cells = assay: Cytotoxicity in glioma cells, trypan blue assay; assay type: cell-based, Human; details: 1321N1, 100 µM, 24 h
How it was run: (§1)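 U-87 MG cells were grown in MEM with L-glutamine, and 1321N1 cells in DMEM with L-glutamine plus 2 mM sodium pyruvate. Both media had 10% FBS, penicillin/streptomycin and amphotericin B, at 37 °C and 5% CO2. Cells were seeded at 1 × 10^5 per well, grown 48 h, then exposed 24 h to 100 µM test compound, 0.1% DMSO or 100 µM temozolomide. Cells were trypsinised and scored by trypan blue. Biological and technical repeats were run.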

U-87 MG cells = assay: Cytotoxicity in glioma cells, trypan blue assay; assay type: cell-based, Human; details: 100 µM, 24 h
How it was run: as §1

[5] = test system: Syrian Hamster Embryo (SHE) cells; details: 60 µM ref Hahnel et al., 1999; cited from earlier work

Compound: 2-(2-(2,4-dioxopentan-3-ylidene)hydrazinyl)phenylarsonic acid [Compound 12]
- cytotoxicity (HEK293T cells [1]): ≤ 30%

Compound: 2-(2-(2-hydroxy-4-nitrophenyl)hydrazono)-2H-indene-1,3-dione [Compound 2]
- cytotoxicity (HEK293T cells [1]): ≤ 30%

Compound: 4-hydroxy-5-(2-(2,4,6-trioxo-tetrahydro-pyrimidin-5(6H) ylidene)hydrazinyl)benzene-1,3-disulfonic acid [Compound 6]
- cytotoxicity (HEK293T cells [1]): 36%
- cytotoxicity at higher concentrations (HEK293T cells [2]): did not elicit significant cytotoxicity
- IC50 (HEK293T cells [2]): 77.08 ± 0.5 mM
- cell death compared to the other compounds (HEK293T cells [3]): less cell death

Compound: 5-(2-(2,4-dioxopentan-3-ylidene)hydrazinyl)-2,3-dihydrophthalazine-1,4-dione [Compound 13]
- cytotoxicity (HEK293T cells [1]): ≤ 30%

Compound: 5-(2-(2-hydroxy-4-nitrophenyl)hydrazono)pyrimidine-2,4,6(1H,3H,5H)-trione [Compound 7]
- cytotoxicity (HEK293T cells [1]): ≤ 30%

Compound: 5-(2-(2-hydroxyphenyl) hydrazono)pyrimidine-2,4,6(1H,3H,5H)-trione [Compound 5]
- cytotoxicity (HEK293T cells [1]): 46%
- cell death (HEK293T cells [2]): ~80%
- IC50 (HEK293T cells [2]): 50.9 ± 2.5 mM
- apoptosis (HEK293T cells [3]; IC50 of compound, 24 h): about 40%
- necrosis (HEK293T cells [3]; IC50 of compound, 24 h): about 20%
- apoptosis (HEK293T cells [3]; IC50 of compound, 48 h): ≈ 60%
- cell death (HEK293T cells [3]; IC50 of compound, 48 h): ~80%
- necrosis (HEK293T cells [3]; IC50 of compound, 48 h): about 20%
- apoptotic effect (Annexin-V) (HEK293T cells [4]; 24 h and 48 h): more apoptotic effect compared to the other compounds
- higher inhibitory effect compared to temozolomide (1321N1 cells): 10%
- mortality (1321N1 cells): 20%
- lower inhibitory effect compared to temozolomide (U-87 MG cells): 10%
- mortality (U-87 MG cells): 10%

Compound: 5-(2-(4,4-dimethyl-2,6-dioxocyclohexylidene)hydrazinyl)-4-hydroxybenzene-1,3-disulfonic acid [Compound 9]
- cytotoxicity (HEK293T cells [1]): 42%
- cytotoxicity at higher concentrations (HEK293T cells [2]): did not elicit significant cytotoxicity
- cell death compared to the other compounds (HEK293T cells [3]): less cell death

Compound: 5-chloro-2-hydroxy-3-(2-(2,4,6-trioxo-tetrahydropyrimidin-5(6H)-ylidene)hydrazinyl)benzenesulfonic acid [Compound 4]
- cytotoxicity (HEK293T cells [1]): ≤ 30%

Compound: 5-chloro-3-(2-(4,4-dimethyl-2,6-dioxocyclohexylidene)hydrazinyl)-2-hydroxybenzenesulfonic acid [Compound 8]
- cytotoxicity (HEK293T cells [1]): 45%
- cell death (HEK293T cells [2]): ~80%
- IC50 (HEK293T cells [2]): 75.5 ± 2.3 mM
- apoptosis/necrosis response compared with compound 5 (HEK293T cells [3]; IC50, 48 h): lower response
- level of apoptosis (Annexin-V) (HEK293T cells [4]; 48 h): lower level of apoptosis

Compound: C[C@@H]1Cc2c(Cl)cc(C(=O)N[C@@H](Cc3ccccc3)C(=O)O)c(O)c2C(=O)O1 [Ochratoxin A]
- intracellular calcium increase compared to untreated cells [5]: 45%

Compound: (E)-3-(2-(1-ethoxy-1,3-dioxobutan-2-ylidene)hydrazinyl)-2-hydroxy-5-nitrobenzenesulfonic acid [Compound 1]
- cytotoxicity (HEK293T cells [1]): ≤ 30%

Compound: (Z)-5-chloro-2-hydroxy-3-(2-(4,4,4-trifluoro-1,3-dioxo-1-(thiophen-2-yl)butan-2-ylidene)hydrazinyl)benzenesulfonic acid [Compound 3]
- cytotoxicity (HEK293T cells [1]): ≤ 30%
